Shown are actives, neighbours in structure and some others; about 3.5% of the full set was active somewhere.
MrgX1 agonist: agonists of human MrgX1 receptor. B-score at 10 µM. AID 588627. MrgX1-HEK293 cells, Fluo-4 calcium fluorescence, agonist mode; hits give high values. 310,000 tested, 0.44% active;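 active = calcium response B-score plate-corrected fluorescence ratio at least 3 library SD, with starting fluorescence B-score inside 5 SD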
Target sequence (Q96LB2 whole entry, looked up): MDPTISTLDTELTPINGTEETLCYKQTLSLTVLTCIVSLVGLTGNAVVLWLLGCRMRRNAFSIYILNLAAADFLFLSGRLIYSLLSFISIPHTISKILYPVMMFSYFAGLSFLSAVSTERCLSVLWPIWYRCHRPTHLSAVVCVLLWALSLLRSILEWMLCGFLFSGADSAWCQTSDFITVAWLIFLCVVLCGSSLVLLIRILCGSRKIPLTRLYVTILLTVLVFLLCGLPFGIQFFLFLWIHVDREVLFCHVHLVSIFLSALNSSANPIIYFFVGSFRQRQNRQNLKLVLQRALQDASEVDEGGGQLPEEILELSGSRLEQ
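times = overnight plating, then 30 min 37 °C plus 30 min room-temperature dye loading | assay system = stable human MrgX1 HEK293 cell line | input = fifteen thousand cells per well | signal = kinetic calcium dye fluorescence, Fluo-4 NW | dosing = compound delivered in addition one of three | read-out = B-scored fluorescence response ratio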
MrgX1 antagonist: antagonists of human MrgX1 receptor; 310,000 tested, 1.3% active; B-score at 10 µM; MRGX1-HEK293 calcium flux, Fluo-4, BAM8-22 antagonism; hits give low values; Q96LB2;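 active = calcium-response B-score plate-corrected more than 3 library SD below zero, starting fluorescence within 5 deviations, no agonist response on first addition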;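 also: peak minus trough fluorescence over baseline after final BAM8-22 challenge near maximal dose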
RGS4 block: human RGS4 inhibition; HEK293 M3R/RGS4 inducible, Fluo-4 calcium flux; hits give high values; triggered by carbachol at its EC20; B-score at 10 µM; 310,000 tested, 0.45% active; AID 463165;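 active = B-score, a plate-corrected calcium signal, over three deviations above library mean, with baseline fluorescence within five deviations of library mean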;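 also: RGS4 expression induced by doxycycline in cells with stable M3 receptor; B-score is computed from the integrated fluorescence ratio over baseline after carbachol; higher B-score means a larger calcium signal and so more RGS4 inhibition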
Target sequence (P49798 whole entry, looked up): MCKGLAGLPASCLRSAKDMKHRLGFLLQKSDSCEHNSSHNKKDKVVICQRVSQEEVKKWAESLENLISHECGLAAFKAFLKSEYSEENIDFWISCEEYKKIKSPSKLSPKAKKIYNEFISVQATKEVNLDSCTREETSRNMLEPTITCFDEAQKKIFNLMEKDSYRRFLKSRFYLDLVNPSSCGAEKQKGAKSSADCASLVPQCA
RGS4 act: RGS4 potentiation or activation. HEK293 M3R/inducible RGS4, carbachol calcium flux Fluo4; hits give low values. B-score at 10 µM. 310,000 tested, 0.92% active;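 active = B-score of the integrated calcium signal more than 4 SD below the library mean, with starting fluorescence not abnormally high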;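 also: negative B-score means reduced calcium response which marks RGS4 activation or potentiation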
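Also added: carbachol at ECmax as muscarinic agonist stimulus; Assay system: HEK293 cells with stable M3R and inducible RGS4; Timing: overnight RGS4 induction, 30 min dye load 37 °C, 20 min compound RT; Measured by: Fluo4-AM (2 µM) calcium-flux fluorescence, kinetic read.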
MrgX1 allo act: human MrgX1 positive allosteric modulation, primary screen; MrgX1-HEK293, Fluo-4 calcium flux, FDSS; hits give high values; AID 588675; Q96LB2; 310,000 tested, 0.63% active; B-score at 10 µM;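 active = plate-corrected calcium response at least 3 library SD above typical, normal starting fluorescence, not activating the receptor alone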;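 also: compound read alongside a low EC10 to EC30 dose of BAM8-22 agonist; peak minus trough fluorescence over baseline measured at the second addition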
Active calls of the source: *; i = inactive; x = no result shown; ! = repeats disagree.

SMILES | MrgX1 agonist | MrgX1 antagonist | RGS4 block | RGS4 act | MrgX1 allo act
Cc1ccc(C(=O)c2oc3ccccc3c2NC(=O)c2cc(-c3cc(C)ccc3O)n[nH]2)cc1 | i | -5.2* | i | i | i
CCOC(=O)SC1=N/C(=C\c2ccc(N(C)C)cc2)C(=O)S1 | i | i | i | i | 7.8*
Cc1ccccc1OCCC(=O)Nc1cc(S(=O)(=O)N2CCOCC2)ccc1OC(C)C | i | i | i | i | i
CN(C)c1ccc(C(=O)N2CCCC(CCC(=O)N3CCN(c4ccccn4)CC3)C2)cc1 (centres undefined) | i | i | i | i | i
C#CCOCCOCCOCCNc1nc(N2CCN(C(=O)CCCCCCCCCCNC(=O)[C@H](CO)n3cc(CCCCCN)nn3)CC2)nc(N2CCN(C(=O)CCCCCCCCCCNC(=O)[C@H](CCCN=C(N)N)n3cc(C[C@@H](C)CC)nn3)CC2)n1 | 70* | i | x | x | i
O=[N+]([O-])c1ccc(Nc2nc(N/N=C\c3ccc4c(c3)OCO4)nc(N3CCCCC3)n2)cc1 | i | -4.5* | i | i | i
Cc1cccc2nc3c(nc12)CCCC3 | i | i | i | i | i
COc1ccccc1OCC(=O)N/N=C/c1c(O)ccc2ccccc12 | i | i | i | -7.6* | i
CCCSc1nc2c(c(=O)[nH]c(=O)n2C)n1Cc1ccccc1 | i | i | i | i | i
COc1ccc(-c2csc(NC(=O)CSc3n[nH]c(C)n3)n2)cc1 | i | i | i | i | 6.9*
N#Cc1c(OCC(=O)c2ccccc2)nc2c(c1-c1ccco1)CCc1ccccc1-2 | i | i | i | i | i
CC(=O)OCC1OC(OC(C)=O)C(NC(=O)c2cccnc2)C(OC(C)=O)C1OC(C)=O (centres undefined) | i | i | i | i | i
C=CCC(CC=C)(NC(=O)c1ccccc1C)c1ccccc1 | i | i | i | i | i
O=C(N/N=C/c1ccc2cccc(OCc3ccccc3)c2n1)c1ccc(Cl)cc1 | i | i | i | -9.9* | i
C=C(C)COc1ccc(-c2[nH]ncc2Oc2ccccc2OC)c(O)c1 | i | i | i | i | i
CCCCOc1ccc(Nc2cc(Cl)ccc2C(=O)O)cn1 | i | i | i | i | i
Cc1cc(N)n2ncc(-c3ccc(F)cc3)c2n1 | i | i | i | i | i
COc1ccc(C(=O)COC(=O)CCNS(=O)(=O)c2ccccc2)cc1Br | i | -5.6* | i | i | i
CCOc1ccc(C(=O)Nc2ccc(NC(=O)c3cccs3)cc2)cc1[N+](=O)[O-] | i | -7.3* | i | i | i
N#C/C(C(N)=O)=C1/CCc2ccccc2N1 | i | -4.9* | i | i | i
COc1ccccc1NC(=O)/C(C#N)=C/c1cc([N+](=O)[O-])ccc1N1CCCC1 | i | -6.6* | i | i | i
CC(C)(C)OC(=O)N1CCC[C@H]1C(=O)N/N=C/c1ccc2ncccc2c1 | i | i | i | i | i
CC(C)(CN1CCN(c2ccccc2)CC1)NS(=O)(=O)c1ccccc1 | i | i | i | i | i
CC(=O)Nc1cccc(NC(=O)CSc2ncc(-c3ccc(Cl)cc3)n2Cc2ccco2)c1 | i | i | i | -8.6* | i
Cc1coc2cc3oc(=O)c(CCC(=O)NC4CC4)c(C)c3cc12 | i | i | i | i | 9.4*
SMILES | MrgX1 agonist | MrgX1 antagonist | RGS4 block | RGS4 act | MrgX1 allo act
COc1ccc(S(=O)(=O)CCC(=O)N2CCN(c3ccc(C(C)=O)cc3)CC2)cc1 | i | i | i | i | i
CCOC(=O)NN1C(=O)c2ccccc2NC1c1ccccc1 (centres undefined) | i | -4.5* | i | i | i
CC(=O)O[C@H]1CC[C@]2(C)[C@H]3CC=C4[C@@H]5[C@@H](C)[C@H](C)CC[C@]5(C(=O)O)CC[C@@]4(C)[C@]3(C)CC[C@H]2C1(C)C | i | i | 14* | i | i
CCOc1ncccc1C(=O)OCC(=O)c1ccc(C)c(C)c1 | i | i | i | i | i
O=[N+]([O-])c1cncc([N+](=O)[O-])c1Nc1cccc(O)c1 | 38* | i | i | i | i
Cc1cc2oc(=O)cc(CN3CCN(Cc4ccc5c(c4)OCO5)CC3)c2cc1C | i | i | i | i | i
O=c1c2ccccc2nc(SCc2ccccc2Cl)n1Cc1ccccc1 | i | -6.8* | i | i | i
O=C(c1cc(-c2cccs2)nn1-c1ccccc1)N1CCN(S(=O)(=O)c2ccccc2)CC1 | i | i | i | -7.2* | i
CCS(=O)CC(=O)Nc1c(-c2ccccc2)oc2ccccc2c1=O (centres undefined) | i | i | i | i | i
O=C(NC1CCCCC1)c1sc(=S)n2c1[nH]c(=O)c1ccccc12 | 47* | i | i | i | i
CC1=CSC2=NC(=O)/C(=C\c3cccn3-c3ccccc3)C(=N)N12 | i | i | i | i | 8.8*
Cc1ccoc1C(=O)NCCNc1ccc(Cl)cc1[N+](=O)[O-] | i | -5.1* | i | i | i
COc1ccccc1CN(C)C(=O)c1ccccc1Sc1ccccc1C#N | i | i | i | i | i
CCN(CC)S(=O)(=O)c1ccc(C(C)NC(=O)Cc2c[nH]c3ccccc23)cc1 (centres undefined) | i | i | i | i | i
O=C(CN(C(=O)CNC(=O)c1cccs1)c1cccc(F)c1)NC1CCCC1 | i | i | i | i | i
CCCCc1ccc(NC(=O)C(C)CC)cc1 (centres undefined) | i | i | i | i | i
O=C(N/N=C/c1ccncc1)c1ccc(NS(=O)(=O)c2cccs2)cc1 | i | i | i | i | 9.6*
COc1ccc(NC(=O)N2CCc3ccccc3C2)c(OC)c1 | i | i | i | i | i
O=C(NC(=S)Nc1ccc(S(=O)(=O)NC2CCCCC2)cc1)c1cccs1 | i | i | i | i | i
Cc1ccc(-n2c(SCC(=O)N/N=C/c3c(C)nn(-c4ccccc4)c3C)nc3ccccc3c2=O)cc1 | i | -6.4* | i | i | i
C=CCN1C(=O)c2ccc(C(=O)OCC(=O)Nc3ccc(S(N)(=O)=O)cc3)cc2C1=O | i | i | i | i | i
Cc1ccc(/C=C2\CCC3=C2OC(N)=C(C#N)C3c2ccc(C)cc2)cc1 (centres undefined) | 73* | i | i | i | i

Screening results: PubChem BioAssay, Johns Hopkins Ion Channel Center
